# Rows were chosen to be rich in hits. Some 2.9% of all compounds tested hit in one or more screens of this group.
# TRPC6 inhibitor: blocks the mouse TRPC6 cation channel | Q61143 | HEK293-TRPC6, membrane potential dye, ACh-evoked depolarization; hits give low values | B-score at 10 µM | 310,000 compounds, 1.1% hits;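 active means B-score under library mean minus 3 SD, initial fluorescence not abnormally high, positive integrated signal ratio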;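 further: B-score derived from integrated fluorescence ratio over the kinetic read; more negative B-score means stronger inhibition of depolarization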
# TRPC4 act: activators of mouse TRPC4 channel; Q9QUQ5; 310,000 compounds, 0.49% hits; B-score at 10 µM; AID 2237; HEK293 TRPC4beta/mu-opioid, Fluo4 calcium fluorescence; hits give high values;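 active means B-score above 5 SD of library B-scores, and initial fluorescence ratio not above library mean plus 5 SD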;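 further: positive B-score marks a calcium rise read as TRPC4 activation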
#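 Assay system – TRPC4beta and mu-opioid receptor HEK293 stable cells · Measured by – Fluo4 fluorescence, kinetic · Schedule – dye loading 45 min room temperature, 110 s kinetic read · Read-out – B-scored integrated calcium fluorescence ratio · Controls – buffer and maximal DAMGO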
# TRPC4 block: TRPC4 (mouse) channel inhibition | B-score at 10 µM | 300,000 compounds, 0.39% hits | HEK293 TRPC4beta/mu-opioid, DAMGO-evoked Fluo4 calcium flux; hits give low values;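 active means B-score over 3 SD under the library average, no early fluorescence shift, positive overall ratio signal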
#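 test system = HEK293 cells with stable TRPC4beta plus mu-opioid receptor expression | detection = Fluo4 Ca2+ flux fluorescence | read-out = integrated fluorescence ratio relative to baseline, converted to per-well B score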
# TRPC6 activator: activates the mouse TRPC6 cation channel | B-score at 10 µM | Q61143 | HEK293-TRPC6 membrane potential dye fluorescence; hits give high values | 310,000 compounds, 0.13% hits | AID 2550;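 active means B-score of the integrated fluorescence ratio above library mean plus 3 SD, and starting fluorescence ratio within library mean plus 5 SD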;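 further: higher score means more depolarization so channel activation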
# Kir21 inh: inhibitors of mouse Kir2.1 inward-rectifier potassium channel; HEK293-Kir2.1, FluxOR thallium flux fluorescence; hits give low values; B-score at 10 µM; 310,000 compounds, 0.85% hits; AID 1672;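 active means fluorescence ratio B-score at or below minus 3 SD of library scores, with starting-brightness B-score within 2 SD, cut at about -4.2 in these data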;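 further: channel flux triggered by added potassium and thallium sulfate stimulus; B-score of peak minus minimum fluorescence over baseline after thallium stimulus; more negative B-score means stronger Kir2.1 block with less thallium influx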
# Target sequence (P35561 whole entry, looked up): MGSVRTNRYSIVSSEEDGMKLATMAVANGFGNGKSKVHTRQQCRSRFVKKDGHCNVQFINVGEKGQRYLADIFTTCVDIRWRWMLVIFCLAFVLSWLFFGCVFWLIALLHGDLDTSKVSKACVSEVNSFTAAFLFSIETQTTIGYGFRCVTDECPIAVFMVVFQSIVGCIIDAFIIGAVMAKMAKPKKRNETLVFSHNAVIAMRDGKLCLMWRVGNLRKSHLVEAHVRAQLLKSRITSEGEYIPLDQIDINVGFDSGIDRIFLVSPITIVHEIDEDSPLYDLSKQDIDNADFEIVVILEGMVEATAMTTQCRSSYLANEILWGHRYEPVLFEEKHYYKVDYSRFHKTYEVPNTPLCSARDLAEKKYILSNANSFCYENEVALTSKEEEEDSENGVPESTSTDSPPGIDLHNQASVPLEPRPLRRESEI
# TRPC4 potent: TRPC4 (mouse) allosteric potentiation | Q9QUQ5 | HEK293 TRPC4beta/mu-opioid, DAMGO EC20, Fluo-4 Ca2+ flux; hits give high values | B-score at 10 µM | 310,000 compounds, 0.42% hits | AID 2227;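 active means B-score of calcium response area above 5 SD of library B-scores, with initial fluorescence ratio within 5 SD of library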;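 further: B-score of integrated fluorescence ratio over time as area under calcium response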
# * marks the source's active call; other numbers are inactive results; i = inactive; . = no result given.
SMILES,TRPC6 inhibitor,TRPC4 act,TRPC4 block,TRPC6 activator,Kir21 inh,TRPC4 potent
N#CCCn1cc(CNCc2ccccc2)c(-c2cccc([N+](=O)[O-])c2)n1,i,i,-6*,i,0.02,i
NS(=O)(=O)c1ccc(NC(=O)Nc2ccc3c(c2)OCO3)cc1,i,i,i,i,-0.05,i
O=C(N/N=C/c1ccncc1)c1cccc(S(=O)(=O)Nc2ccc(Cl)cc2)c1,i,i,i,i,0.64,i
O=C(CCCN1C(=O)/C(=C/c2ccc(F)cc2)SC1=S)NCCCn1ccnc1,i,i,i,i,-4.7*,i
C=CCc1cc(Cl)ccc1OCCn1ccnc1,i,116*,i,i,-1.6,14*
CCOC(=O)C1CCN(c2nc3ccccc3nc2C(C#N)C(=O)OCCOC)CC1 (configuration not stated),i,i,-7*,i,1.1,i
CCOc1ccc(CCNC(=O)CCOc2cc(C)ccc2C)cc1OCC,i,i,i,i,-5.1*,i
O=C(c1ccco1)N1CCN(C(=O)c2ccccc2OC(=O)C23CC4CC(CC(C4)C2)C3)CC1,i,i,i,i,0.22,i
Cc1ccc(NC(=O)C2(S(=O)(=O)c3ccc(Cl)cc3)CC2)c(Br)c1,i,i,i,i,-2.6,i
CN(CC(=O)Nc1ccccc1Oc1ccccc1)Cc1ccccc1F,i,i,i,i,-5.1*,i
CC(C)(C)c1cc(NCCCn2ccnc2)n2ncc(-c3ccc(Cl)cc3)c2n1,i,i,i,i,0.59,i
CCC1CN(C(=O)Nc2ccc(C)cc2)c2cc(C)ccc2O1 (configuration not stated),i,i,-6*,i,-0.87,i
Cc1ccc2cc(CN(CC(C)C)S(=O)(=O)c3cccc4nonc34)c(=O)[nH]c2c1,i,i,i,i,2.1,i
Cc1cc(C(=O)C(C)OC(=O)c2cnccn2)c(C)n1-c1ccccc1 (configuration not stated),i,i,i,i,-1.5,i
Brc1ccccc1OCCCCCN1CCOCC1,i,i,i,i,-0.7,11*
O=C(CN1CCCCCC1)N1c2ccccc2Sc2ccccc21,i,i,-7*,i,-2,i
O=C(O)c1ccc(-c2nc(-c3ccccc3)c(-c3cccs3)[nH]2)cc1,i,i,i,i,3.8,i
COc1ccc2oc(C(=O)NCCc3ccccc3)c(C)c2c1,i,i,i,i,1.1,i
CC(C)(C)n1ncc2c(=O)n(CC(=O)NCCc3ccccc3)cnc21,i,i,.,i,0.96,i
Cc1cccc(N(Cc2ccccc2)C(=O)CSC(C)C(=O)Nc2cc(C)on2)c1 (configuration not stated),i,i,-6*,i,-1.4,i
Cc1ccc(NC2CCCN(C(=O)c3cccc4nccnc34)C2)cc1C (configuration not stated),i,i,i,i,0.17,i
NC(=O)C1=C[C@H](c2ccc(C(F)(F)F)cc2)C[C@H](OCc2ccc(CO)cc2)O1,i,i,i,i,-4.8*,i
Cn1c(N/N=C/c2c[nH]c3ccccc23)nc2ccccc21,i,i,i,i,-5.2*,i
CC1(C)CC(=O)C(C=NCCc2ccccn2)=C(O)C1,i,50*,i,i,-0.85,i
C=CCn1c(SCC(=O)Nc2ccc(C(=O)OCC)cc2)nnc1-c1cccs1,i,i,i,i,-0.88,i
SMILES,TRPC6 inhibitor,TRPC4 act,TRPC4 block,TRPC6 activator,Kir21 inh,TRPC4 potent
Nn1c(SCC(=O)Nc2nccs2)nnc1C1CC1,i,i,i,i,-0.84,i
CCCCN(CC)CCCNC(=O)c1csc2c1CCCCC2,i,111*,i,i,-1.2,i
COc1ccc(C2c3ccc4ccccc4c3Oc3ncn(CCCN(C)C)c(=N)c32)cc1 (configuration not stated),i,i,i,i,-7.2*,i
Cc1cc(NC(=O)CSc2nnc(-c3ccccc3Cl)o2)no1,i,i,i,i,0.99,i
NC(=O)c1cnccn1,i,i,i,i,0.23,i
O=C(NCCCn1ccnc1)c1cc2c(ccc3ccccc32)o1,i,i,i,i,-2.7,i
CN1CCN(CCCNC(=O)CN2C(=O)COc3ccccc32)CC1,i,i,-6*,i,-0.18,i
CC(C)Oc1ccc(C2NC(=O)c3ccccc3O2)cc1 (configuration not stated),i,i,i,i,-0.89,i
COc1ccccc1CNS(=O)(=O)c1ccc(Br)s1,i,i,i,i,-5*,i
CN(C)c1ccc(C(CNC(=O)COc2ccc(Cl)cc2)N2CCCC2)cc1 (configuration not stated),i,i,i,i,-0.89,i
NC(=O)COC(=O)Cc1coc2cc3c(cc12)CCC3,i,i,i,i,2.1,i
COc1cc2c(cc1OC)C(C)N(CCN1C(=O)c3ccccc3C1=O)CC2 (configuration not stated),i,i,i,i,-0.02,i
CC(C(=O)OCC(=O)c1cccc([N+](=O)[O-])c1)N1C(=O)C2C3CCC(C3)C2C1=O (configuration not stated),i,i,i,i,0.06,i
Cc1ccc(NS(=O)(=O)c2cc(C(=O)N3CCc4ccccc4C3)ccc2Cl)cc1,i,i,i,i,0.51,28*
Cc1ccc(Cl)c(OCC(=O)NCC(c2cccs2)N2CCOCC2)c1 (configuration not stated),i,i,i,i,-7.8*,i
CN(Cc1ccccn1)C(=O)CC1C(=O)NCCN1Cc1cccc(Oc2ccccc2)c1 (configuration not stated),i,i,i,i,-1.1,i
O=C(N/N=C/c1cc([N+](=O)[O-])cc(Br)c1O)C12CC3CCC(CC(C3)C1)C2,i,136*,i,i,0.82,i
